Experimental data taken from ChEMBL document CHEMBL1145938, “Synthesis and structure-activity relationship of aminobenzophenones. A novel class of p38 MAP kinase inhibitors with high antiinflammatory activity” (J Med Chem, 2003).

Columns and labels:
[1] = target: T1, Mitogen-activated protein kinase 14 (Homo sapiens, UniProt Q16539); assay: In vitro inhibitory activity determined against human mitogen-activated protein kinase p38 alpha
MAP kinase p38 [2] = target: T2, MAP kinase p38 (Homo sapiens, UniProt O15264+Q15759+Q16539+P53778); assay: In vitro inhibition of IL1-beta release from LPS stimulated human peripheral blood mononuclear cells.; type: functional
Outline: (§1)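 Human PBMC from buffy coats (Lymphoprep), 5×10^5 cells/mL in RPMI1640 with 2% FCS, glutamine, penicillin/streptomycin; 30 min preincubation with compound, then LPS stimulation, 18 h at 37 °C, 5% CO2.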

MAP kinase p38 [3] = target: T2, MAP kinase p38; assay: In vitro inhibition of TNF-alpha release from LPS stimulated human peripheral blood mononuclear cells.; type: functional; outline: as §1
[4] = target: Mitogen-activated protein kinase; ERK1/ERK2 (Homo sapiens) (UniProt P27361+P28482); assay: Inhibition of Mitogen-activated protein kinase 3/Mitogen-activated protein kinase 1 (ERK) at 10 uM; type: protein assay
Outline: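 MCF-7 cells stimulated with EGF; ERK1/2 activity measured with a modified cell-signalling ERK1/2 kinase kit in presence of compound.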

[5] = target: T1, Mitogen-activated protein kinase 14; assay: Inhibition of Mitogen-activated protein kinase p38 alpha at 1 uM
Outline: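 FLAG-tagged p38α cDNA was transfected into COS-1 cells. Kinase activity of the expressed isoform was measured with compound at 1 μM.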

[6] = target: Mitogen-activated protein kinase 11 (Homo sapiens) (UniProt Q15759); assay: Inhibition of Mitogen-activated protein kinase p38 beta at 1 uM
Outline: (§2)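 FLAG-tagged p38 isoform cDNA (β2, γ or δ) transfected into COS-1 cells; kinase activity of the expressed isoform measured with compound at 1 μM.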

[7] = target: T3, Mitogen-activated protein kinase 13 (Homo sapiens) (UniProt O15264); assay: Inhibition of Mitogen-activated protein kinase p38 delta at 1 uM; outline: as §2
T3 sequence (whole entry): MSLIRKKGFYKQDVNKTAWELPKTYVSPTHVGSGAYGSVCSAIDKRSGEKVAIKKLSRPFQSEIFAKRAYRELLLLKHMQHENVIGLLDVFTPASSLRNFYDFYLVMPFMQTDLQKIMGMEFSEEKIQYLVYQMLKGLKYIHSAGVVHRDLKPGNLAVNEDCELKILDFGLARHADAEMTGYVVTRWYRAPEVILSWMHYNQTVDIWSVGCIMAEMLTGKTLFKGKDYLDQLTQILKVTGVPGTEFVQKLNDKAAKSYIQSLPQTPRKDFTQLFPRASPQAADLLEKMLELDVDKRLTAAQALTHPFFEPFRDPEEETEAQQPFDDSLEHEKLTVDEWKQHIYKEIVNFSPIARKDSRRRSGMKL

[8] = target: T4, Mitogen-activated protein kinase 12 (Homo sapiens) (UniProt P53778); assay: Inhibition of Mitogen-activated protein kinase p38 gamma at 1 uM; outline: as §2
T4 sequence (whole entry): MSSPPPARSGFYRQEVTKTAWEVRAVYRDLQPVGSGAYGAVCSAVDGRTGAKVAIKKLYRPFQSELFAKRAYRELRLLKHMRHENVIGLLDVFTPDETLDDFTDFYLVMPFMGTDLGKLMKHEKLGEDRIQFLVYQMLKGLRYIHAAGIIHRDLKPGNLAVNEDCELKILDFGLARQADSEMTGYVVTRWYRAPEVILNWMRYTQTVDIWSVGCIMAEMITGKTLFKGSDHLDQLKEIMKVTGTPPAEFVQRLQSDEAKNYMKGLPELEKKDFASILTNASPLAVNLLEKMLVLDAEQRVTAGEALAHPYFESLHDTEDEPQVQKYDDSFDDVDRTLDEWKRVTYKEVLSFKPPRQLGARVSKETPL

Mus musculus [9] = species: Mus musculus; assay: Inhibition of ear swelling in oxazolone-induced murine allergic contact dermatitis at 0.5 mg/ear at 24 hr; type: functional
Outline: (§3)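 Groups of six female inbred BALB/cABOM mice (18–21 g) were sensitized with oxazolone on the clipped abdomen 7 days before right-ear challenge. Compound in acetone (20 μL) or vehicle was applied once, 30 min after challenge. Ear swelling (right minus left ear thickness) was read at 24, 48 and 72 h. Values are mean % inhibition ± SEM of four or five experiments.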

Mus musculus [10] = assay: Inhibition of ear swelling induced by 12-O-tetradecanoylphorbol-13-acetate (TPA) in murine chronic irritative contact dermatitis model at 0.5 mg/ear (in vivo); type: functional
Outline: (§4)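 Murine TPA-induced chronic irritative ear dermatitis, with compound given topically per ear. Ear swelling and ear weight were determined 5 h after the last application. Values are mean % inhibition ± SEM of three to five experiments.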

Mus musculus [11] = species: Mus musculus; assay: Inhibition of ear swelling induced by oxazolone induced murine allergic contact dermatitis model at 0.5 mg/ear at 72 hr; type: functional; outline: as §3
Mus musculus [12] = assay: Inhibition of ear weight induced by 12-O-tetradecanoylphorbol-13-acetate (TPA) in murine chronic irritative contact dermatitis model at 0.5 mg/ear (in vivo); type: functional; outline: as §4
[13] = target: T5, Myeloperoxidase (Mus musculus) (UniProt P11247); assay: Inhibition of myeloperoxidase (MPO) activity induced by TPA in murine chronic irritative contact dermatitis model at 0.5 mg/ear (in vivo); type: organism-based
T5 sequence (whole entry): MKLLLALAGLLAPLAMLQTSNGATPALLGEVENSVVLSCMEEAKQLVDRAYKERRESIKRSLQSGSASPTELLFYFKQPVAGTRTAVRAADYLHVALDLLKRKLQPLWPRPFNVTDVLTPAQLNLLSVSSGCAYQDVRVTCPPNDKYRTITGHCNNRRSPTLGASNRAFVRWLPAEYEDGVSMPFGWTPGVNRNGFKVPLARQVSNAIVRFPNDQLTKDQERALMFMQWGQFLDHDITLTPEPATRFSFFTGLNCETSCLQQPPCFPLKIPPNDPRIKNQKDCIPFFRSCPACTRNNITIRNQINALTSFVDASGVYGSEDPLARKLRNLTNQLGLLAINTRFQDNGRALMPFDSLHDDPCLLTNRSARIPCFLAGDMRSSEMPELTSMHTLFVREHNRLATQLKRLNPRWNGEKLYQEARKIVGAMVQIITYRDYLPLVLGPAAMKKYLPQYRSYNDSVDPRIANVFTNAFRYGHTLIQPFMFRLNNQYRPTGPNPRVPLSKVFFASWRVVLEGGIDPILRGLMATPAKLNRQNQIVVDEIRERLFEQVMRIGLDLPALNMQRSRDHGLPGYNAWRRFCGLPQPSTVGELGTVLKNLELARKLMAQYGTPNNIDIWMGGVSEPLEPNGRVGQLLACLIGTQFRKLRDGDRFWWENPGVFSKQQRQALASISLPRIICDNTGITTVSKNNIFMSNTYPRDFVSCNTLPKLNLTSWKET

Homo sapiens [14] = species: Homo sapiens; assay: In vitro inhibition of gamma-interferon release by human […]; type: functional
Outline: (§5)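 Human PBMC were isolated from buffy coats and diluted 1:1 in saline. Cells were held at 5×10^5 cells/mL in RPMI1640 with 2 mM glutamine and penicillin/streptomycin, then preincubated 30 min with compound. IL-12: 2% FCS, IFN-γ 95 ng/mL for 18 h, then LPS for 24 h. IL-2 and IFN-γ: 10% FCS, phytohemagglutinin for 48 h. Supernatant cytokine measured by sandwich ELISA.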

Homo sapiens [15] = species: Homo sapiens; assay: In vitro inhibition of cytokine IL-12 release by human […]; type: functional; outline: as §5
Homo sapiens [16] = species: Homo sapiens; assay: In vitro inhibition of cytokine IL-2 release by human […]; type: functional; outline: as §5
MAP kinase p38 [17] = target: T2, MAP kinase p38; assay: In vitro inhibition of cytokine IL-6 release by human […]; type: functional
Outline: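 PBMC isolated from buffy coats, 5×10^5 cells/mL in RPMI1640 plus 2% FCS, glutamine and antibiotics. Compound added 30 min before LPS; culture 6 h. Supernatant IL-6 or IL-8 quantified by ELISA kits.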

[18] = target: Mitogen-activated protein kinase 8 (Homo sapiens) (UniProt P45983); assay: Inhibition of c-Jun N-terminal kinase 1 at 10 uM
Outline: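 JNK1 activity from UV-stimulated MCF-7 cells, measured with a JNK1 kinase kit in presence of compound.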

MAP kinase p38 [19] = target: T2, MAP kinase p38; assay: In vitro inhibition of cytokine IL-10 release by human […]; type: functional
Outline: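 Buffy-coat PBMC at 5×10^5 cells/mL in RPMI1640 with 10% FCS, glutamine, antibiotics; 30 min compound preincubation, then phytohemagglutinin stimulation and 48 h incubation.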

MAP kinase p38 [20] = target: T2, MAP kinase p38; assay: In vitro inhibition of cytokine IL-8 release by human peripheral blood mononuclear cells
Mus musculus [21] = assay: Inhibition of ear swelling induced by oxazolone in murine allergic contact dermatitis model at 0.5 mg/ear at 48 hr (in vivo)
[22] = target: T5, Myeloperoxidase (Mus musculus); assay: Inhibition of myeloperoxidase (MPO) activity induced by oxazolone in murine allergic contact dermatitis model at 0.5 mg/ear at 72 hr
Mus musculus [23] = assay: Inhibition of ear swelling induced by 12-O-tetradecanoylphorbol-13-acetate (TPA) in murine chronic irritative contact dermatitis model at 0.001 mg/ear (in vivo); type: functional; outline: as §4
Mus musculus [24] = assay: Inhibition of ear weight induced by 12-O-tetradecanoylphorbol-13-acetate (TPA) in murine chronic irritative contact dermatitis model at 0.001 mg/ear (in vivo); type: functional; outline: as §4
[25] = target: T5, Myeloperoxidase (Mus musculus); assay: Inhibition of myeloperoxidase (MPO) activity induced by TPA in murine chronic irritative contact dermatitis model at 0.001 mg/ear (in vivo); type: organism-based

T1 sequence (Q16539 whole entry): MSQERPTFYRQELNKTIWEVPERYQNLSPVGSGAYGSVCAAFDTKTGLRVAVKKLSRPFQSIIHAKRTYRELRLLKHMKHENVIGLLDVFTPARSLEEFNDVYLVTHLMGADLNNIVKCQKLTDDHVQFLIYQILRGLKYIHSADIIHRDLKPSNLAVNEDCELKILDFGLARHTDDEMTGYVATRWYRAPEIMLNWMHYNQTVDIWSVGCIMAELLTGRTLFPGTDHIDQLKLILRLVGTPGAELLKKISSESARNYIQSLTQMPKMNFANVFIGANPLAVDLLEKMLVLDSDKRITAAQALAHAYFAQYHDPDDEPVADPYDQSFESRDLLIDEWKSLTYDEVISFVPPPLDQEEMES
Chain of Mitogen-activated protein kinase; ERK1/ERK2 (Homo sapiens) (P27361 whole entry, looked up): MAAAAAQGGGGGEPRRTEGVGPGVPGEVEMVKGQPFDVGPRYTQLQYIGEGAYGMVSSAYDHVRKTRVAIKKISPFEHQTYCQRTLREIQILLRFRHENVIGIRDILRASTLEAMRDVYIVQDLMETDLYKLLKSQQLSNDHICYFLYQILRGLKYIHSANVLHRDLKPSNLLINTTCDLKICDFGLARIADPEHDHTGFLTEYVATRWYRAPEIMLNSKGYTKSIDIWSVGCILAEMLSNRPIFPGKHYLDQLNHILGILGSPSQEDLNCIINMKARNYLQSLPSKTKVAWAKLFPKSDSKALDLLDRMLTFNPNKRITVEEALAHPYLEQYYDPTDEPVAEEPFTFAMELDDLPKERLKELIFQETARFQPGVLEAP
Chain of Mitogen-activated protein kinase; ERK1/ERK2 (Homo sapiens) (P28482 whole entry, looked up): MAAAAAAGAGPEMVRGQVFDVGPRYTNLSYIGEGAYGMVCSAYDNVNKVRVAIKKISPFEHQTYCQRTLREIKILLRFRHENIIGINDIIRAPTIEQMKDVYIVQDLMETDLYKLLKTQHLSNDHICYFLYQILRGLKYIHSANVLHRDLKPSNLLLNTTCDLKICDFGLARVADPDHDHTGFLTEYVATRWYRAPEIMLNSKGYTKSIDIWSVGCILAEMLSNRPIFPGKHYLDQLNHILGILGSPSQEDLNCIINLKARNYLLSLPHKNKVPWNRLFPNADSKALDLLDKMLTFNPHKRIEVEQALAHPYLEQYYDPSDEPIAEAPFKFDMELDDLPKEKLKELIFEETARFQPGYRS
Chain of Mitogen-activated protein kinase 8 (Homo sapiens) (P45983 whole entry): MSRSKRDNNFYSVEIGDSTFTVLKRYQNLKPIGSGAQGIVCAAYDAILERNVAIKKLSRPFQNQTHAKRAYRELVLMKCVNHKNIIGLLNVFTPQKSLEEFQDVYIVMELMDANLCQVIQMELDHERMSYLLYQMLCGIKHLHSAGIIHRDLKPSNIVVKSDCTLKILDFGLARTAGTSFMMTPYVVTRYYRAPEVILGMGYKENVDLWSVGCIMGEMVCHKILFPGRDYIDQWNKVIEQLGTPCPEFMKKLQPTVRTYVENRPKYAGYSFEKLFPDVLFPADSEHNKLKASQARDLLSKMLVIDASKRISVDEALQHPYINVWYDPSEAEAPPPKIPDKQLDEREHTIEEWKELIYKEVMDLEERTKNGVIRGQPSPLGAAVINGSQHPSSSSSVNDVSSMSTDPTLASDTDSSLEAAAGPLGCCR
Chain of Mitogen-activated protein kinase 11 (Homo sapiens) (Q15759 whole entry, canonical isoform): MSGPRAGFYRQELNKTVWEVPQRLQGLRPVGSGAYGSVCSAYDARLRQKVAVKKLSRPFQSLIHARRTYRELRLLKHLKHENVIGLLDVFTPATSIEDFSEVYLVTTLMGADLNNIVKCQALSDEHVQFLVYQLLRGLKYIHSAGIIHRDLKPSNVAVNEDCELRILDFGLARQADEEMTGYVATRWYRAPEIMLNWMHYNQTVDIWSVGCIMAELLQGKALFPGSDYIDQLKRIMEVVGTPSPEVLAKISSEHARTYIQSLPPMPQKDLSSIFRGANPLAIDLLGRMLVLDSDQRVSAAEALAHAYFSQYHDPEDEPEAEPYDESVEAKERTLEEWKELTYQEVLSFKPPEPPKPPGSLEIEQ

IC50 [1] | IC50 (MAP kinase p38 [2]) | IC50 (MAP kinase p38 [3]) | Structure (SMILES) | other results
0.101 µM | 0.07 µM | 0.044 µM | Cc1ccccc1C(=O)c1ccc(N(C)c2ccccc2N)cc1Cl | –
0.063 µM | 0.021 µM | 0.01 µM | CC(=O)Nc1ccccc1Nc1ccc(C(=O)c2ccccc2C)c(Cl)c1 | –
0.012 µM | 0.026 µM | 0.014 µM | Cc1ccccc1Nc1ccc(C(=O)c2ccccc2C)c(Cl)c1 | –
1.55 µM | > 5 µM | > 10 µM | C=C(c1ccccc1C)c1ccc(Nc2ccccc2N)cc1Cl | –
0.007 µM | 0.119 µM | 0.024 µM | Cc1ccccc1C(=O)c1ccc(Nc2ccccc2)cc1Cl | –
> 100 µM | > 10 µM | > 10 µM | Cc1ccccc1Cc1ccc(Nc2ccc(F)cc2N)cc1Cl | –
0.029 µM | 0.067 µM | 0.047 µM | Cc1ccccc1C(=O)c1ccc(Nc2ccccc2N)cc1 | –
0.054 µM | 0.045 µM | 0.034 µM | Nc1ccccc1Nc1ccc(C(=O)c2ccccc2Br)cc1 | –
0.811 µM | 0.483 µM | 0.444 µM | Nc1ccccc1Nc1ccc(C(=O)c2ccccc2-c2ccccc2)cc1 | –
0.143 µM | 0.343 µM | 0.127 µM | Cc1cc(C(=O)c2ccccc2C)ccc1Nc1ccccc1N | –
0.145 µM | 0.226 µM | 0.159 µM | Nc1ccccc1Nc1ccc(C(=O)c2ccccc2)cc1 | –
0.193 µM | 0.175 µM | 1.349 µM | O=C(c1ccccc1)c1ccc(Nc2ccccc2)cc1 | –
0.139 µM | 0.437 µM | 0.214 µM | Nc1ccccc1Nc1ccc(C(=O)c2ccccc2)c(Cl)c1 | –
– | – | – | CCCCC(=O)O[C@]1(C(=O)CO)[C@@H](C)C[C@H]2[C@@H]3CCC4=CC(=O)C=C[C@]4(C)[C@@]3(F)[C@@H](O)C[C@@]21C [BETAMETHASONE VALERATE] | Inhibition (Mus musculus [23]): 41%; Inhibition (Mus musculus [24]): 38%; inhibition [25]: 67%
0.574 µM | 0.58 µM | 0.467 µM | Cc1cccc(C(=O)c2ccc(Nc3ccccc3N)cc2)c1 | –
0.021 µM | 0.009 µM | 0.003 µM | CCNC(=O)Nc1ccccc1Nc1ccc(C(=O)c2ccccc2C)c(Cl)c1 | –
– | – | – | Fc1ccc(-c2ncn(C3CCNCC3)c2-c2ccncc2)cc1 [VK-19911] | inhibition [4]: 0%; inhibition [5]: 73%; inhibition [6]: 59%; inhibition [7]: 8%; inhibition [8]: 0%; IC50 (Homo sapiens [14]): > 1 µM; IC50 (Homo sapiens [15]): > 1 µM; IC50 (Homo sapiens [16]): > 1 µM; inhibition [18]: 9%
0.013 µM | 0.022 µM | 0.008 µM | Cc1ccccc1C(=O)c1ccc(Nc2ccccc2N)cc1C | –
0.437 µM | 0.427 µM | 0.382 µM | Cc1ccccc1C(=O)c1ccc(Nc2ccccc2[N+](=O)[O-])cc1Cl | –
0.005 µM | 0.028 µM | 0.02 µM | COc1ccccc1C(=O)c1ccc(Nc2ccccc2N)cc1Cl | –
0.042 µM | 0.016 µM | 0.006 µM | CCOC(=O)Nc1ccccc1Nc1ccc(C(=O)c2ccccc2C)c(Cl)c1 | –

Structure (SMILES) | IC50 [1] | IC50 (MAP kinase p38 [2]) | IC50 (MAP kinase p38 [3]) | other results
Cc1cc(F)ccc1Nc1ccc(C(=O)c2ccccc2C)c(Cl)c1 | 0.004 µM | 0.017 µM | 0.004 µM | inhibition [4]: 0%; inhibition [5]: 88%; inhibition [6]: 92%; inhibition [7]: 4%; inhibition [8]: 5%; Inhibition (Mus musculus [9]): 40%; Inhibition (Mus musculus [10]): 26%; Inhibition (Mus musculus [11]): 54%; Inhibition (Mus musculus [12]): 26%; inhibition [13]: 60%; IC50 (Homo sapiens [14]): > 1 µM; IC50 (Homo sapiens [15]): > 1 µM; IC50 (Homo sapiens [16]): > 1 µM; IC50 (MAP kinase p38 [17]): 0.035 µM; inhibition [18]: 0%; IC50 (MAP kinase p38 [19]): 0.051 µM; IC50 (MAP kinase p38 [20]): 0.079 µM; Inhibition (Mus musculus [21]): 46%; inhibition [22]: 57%
